Reference: the RNAGym collection of RNA variant scans (doi:10.1126/science.aae0568)
Fewer inactive variants are shown than the library holds.

B1: tRNA (parent)
chain: GUUCCGUUGGCGUAAUGGUAACGCGUCUCCCUCCUAAGGAGAAGACUGCGGGUUCGAGUCCCGUACGGAACG

Variants of: B1
Experiment: yeast fitness relative to wild type (ratio to wild type); higher = fitter; tRNA-Arg(CCU), competitive growth, 37 C, YPD
Procedure, shortened: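 Variants of the tRNA-Arg(CCU) gene were chemically synthesised with a 3% per-site mutation rate across 69 sites and placed at the native genomic locus in Saccharomyces cerevisiae. Six parallel replicates of the pooled strains were competed in YPD at 37°C for 24 hours, and gene amplicons from the start and end populations were read by 100-nucleotide paired-end sequencing. Darwinian fitness relative to wild type was derived from changes in genotype frequencies. Genotypes required ≥ 100 starting reads, and estimates < 0.5 were set to 0.5.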

Going from GUUCCGUUGGCGUAAUGGUAAGGCGUCUCCGUCCUAAGGAGAAGACUGCGGGUUCGAGUCUCGUACGGAACG [C22G C31G C61U] to GUUCCGUUGGCGUAAUGGUAAGGCGUCUCCCUCCUAAGGAGAAGACUGGGGGUUCGAGUCCGGUACGGAACG [C22G C49G C62G], the yeast fitness falls from 0.587 to at most 0.5.

Compared with GUUCCGUUGGCGUAAUGGUAAGGCGUCUCCCUCUUAAGGAGACGACUGCGGGUUCGAGUCCCGUACGGUACG [C22G C34U A43C A69U], GUUCCGUUGGCGUAAUGGUAAGGCGUCUCCUUCCUAAGGAGAAGACUGCGGGUUCGAGUCCCGCACGGAACG [C22G C31U U64C] is higher in yeast fitness: at most 0.5 for the first, 0.748 for the second.

First: GUUCCGUUGGCGUAAUGGUAAGGCGUCUACCUCCUAAGGAGAAGACUGCGGGAUCGAGUCCCGUAUGGAACG [C22G C29A U53A C66U]
Second: GUUCCGUUGGCGUAAUGGUAAGGCGUCUCCGUCCUAAGGAGAAGACUGCGGGUUCGAGUCCCGUAUGGAACG [C22G C31G C66U]
The yeast fitness of the first is lower: at most 0.5 for the first, 0.64 for the second.

Going from GUUCCGUUGGCGUAAUGGUAAGGCGUCUACCUCCUAAGGAGAAGACUGCGGGUUCGAGUCCCAUACGGAACG [C22G C29A G63A] to GUUCCGUUGGCGUAAUGGUAAGGCGUCUCCCUCCUAAGGAGAAGACUGUGGGUUCGAGUCCGGUACGGAACG [C22G C49U C62G], the yeast fitness rises from 0.553 to 0.558.

Going from GUUCCGUUGGCGUAAUGGUAAGGCGUCUCCCUCCUAAGGAGAAGACUGCGGGUUCGAGUACCGUACGGAACG [C22G C60A] to GUUCCGUUGGCGUAAUGGUAAGCCGUCUCCCUCCUAAGGAGUAGACUGCGGGUUCGAGUCCAGUACGGAACG [C22G G23C A42U C62A], the yeast fitness falls from 0.679 to at most 0.5.

First: GUUCCGUUGGCGUAAUGGUAAGGCGUCUCCGUCCUAAGGAGAAGACUGUGGGUGCGAGUCCCGUACGGAACG [C22G C31G C49U U54G]
Second: GUUCCGUUGGCGUAAUGGUAAGGCGUCUCCCUCCUAAGGAGAAGACUGCGGGUUCGAGUCCCGUAUGGAACG [C22G C66U]
The yeast fitness of the first is lower: 0.568 for the first, 0.896 for the second.

Compared with GUUCCGUUGGCGUAAUGGUAAGGCGUCUCCUUCCUAAGGAGAAGACUGCGGGAUCGAGUCCCGUACGGAACG [C22G C31U U53A], GUUCCGUUGGCGUAAUGGUAAGGCGUCUCGCUGCUAUGGAGAAGACUGCGGGUUCGAGUCGCGUACGGAACG [C22G C30G C33G A37U C61G] is higher in yeast fitness: at most 0.5 for the first, 0.683 for the second.

GUUCCGUUGGCGUAAUGGUAAGGCGUCUCCAUCCUAAGGAGAGGACUGCGGGUUCGAGUCCCGUACGGUACG [C22G C31A A43G A69U] and GUUCCGUUGGCGUAAUGGUAAGGCGUCUCCGUCCUAAGGAGAAGACUGCGGGUUCGAGUCCUGUACGCAACG [C22G C31G C62U G68C] cannot be ordered by yeast fitness: at most 0.5 for the first, at most 0.5 for the second.

Compared with GUUCCGUUGGCGUAAUGGUAAGGCGUCUACCUCCUAAGGAGAAGUCUGCGGGUUCGAGUCCCGUACGGAACG [C22G C29A A45U], GUUCCGUUGGCGUAAUGGUAAGGCGUCUCCCUCAUAAGGAGAAGACUGCGGGUUCGAAUCCCGUAAGGAACG [C22G C34A G58A C66A] is lower in yeast fitness: 0.615 for the first, at most 0.5 for the second.

Compared with GUUCCGUUGGCGUAAUGGUAAGGCGUCUCCCUCCUAAGGAGAAGACUGCGGGUUUGAGUCCCGUACGGAACG [C22G C55U], GUUCCGUUGGCGUAAUGGUAAGGCGUCUCUCUCCUAAGGAGAAGACUGCGGGUCCGAGUCCCGUACGGAACG [C22G C30U U54C] is lower in yeast fitness: 0.739 for the first, 0.554 for the second.

Compared with GUUCCGUUGGCGUAAUGGUAAGGCGUCUGCCUCCUAAGGACAAGACUGCGGGUUCGAGUCCCGUACGGAACG [C22G C29G G41C], GUUCCGUUGGCGUAAUGGUAAGGCGUCUCCGUCCUAAGGAGAAGACUGUGGGUUCGAGUCCCGUACGGAACG [C22G C31G C49U] is higher in yeast fitness: at most 0.5 for the first, 0.605 for the second.

Going from GUUCCGUUGGCGUAAUGGUAAGGCGUCUCCCUGCUAAGGAGAAGACUGCGGGUUCGAGUCCCGUACGGAACG [C22G C33G] to GUUCCGUUGGCGUAAUGGUAAGGCGUCUCCCUCUUAAGGAGAAGACUGCGGGUUCGAGUCCCGUACGGAACG [C22G C34U], the yeast fitness rises from 0.685 to 0.696.

First: GUUCCGUUGGCGUAAUGGUAAGGCGUCUCCCUCCUAAGGAGAAGACUGCGGGUUUGAGACCCGUCCGGAACG [C22G C55U U59A A65C]
Second: GUUCCGUUGGCGUAAUGGUAAGGCGUCUCCUUCCUAAGGAGAAGACUGCGGGUUCGAGUCGCGUACGGAACG [C22G C31U C61G]
The yeast fitness of the first is lower: at most 0.5 for the first, 0.614 for the second.

GUUCCGUUGGCGUAAUGGUAAGGCGUCUCCCUCCUAAGGAGAAGACUGGGGGUUCGAGUCCCGUAAGGAACG [C22G C49G C66A] and GUUCCGUUGGCGUAAUGGUAAGGCGUCUCCCUCAUAAGGAGAAGACUGCGGGUUCGAGUCCCGUACUGAACG [C22G C34A G67U] cannot be ordered by yeast fitness: at most 0.5 for the first, at most 0.5 for the second.

GUUCCGUUGGCGUAAUGGUAAGGCGUCUCCCUCAUAAGGAGGAGACUGCGGGUUCGAGUCCCGUAAGGAACG [C22G C34A A42G C66A] and GUUCCGUUGGCGUAAUGGUAAGGCGUCUCGCUCCUAAGGAGAAGACUGCGGGUUAGAGUCCCGUACGGAACG [C22G C30G C55A] cannot be ordered by yeast fitness: at most 0.5 for the first, at most 0.5 for the second.

Going from GUUCCGUUGGCGUAAUGGUAAGGCGUCUGCCUCCUAAGGAGAAGACUGCGGGUUCGAGUCCCGUACGCAACG [C22G C29G G68C] to GUUCCGUUGGCGUAAUGGUAAGGCGUCUCCCUCAUUAGGAGAAGACUGCGGGUUCGAGUCCCGUACGGAACG [C22G C34A A36U], the yeast fitness rises from at most 0.5 to 0.656.

First: GUUCCGUUGGCGUAAUGGUAAGGCGUCUGCCUCCUAAGGAGAAGAUUGCGGGUUCGAGUCCCAUACGGAUCG [C22G C29G C46U G63A A70U]
Second: GUUCCGUUGGCGUAAUGGUAAGGCGUCUCCGUCCUAAGGAGAAGACUGCGGGUUCGAGUCCCGUACAGAACG [C22G C31G G67A]
The yeast fitness of the first is lower: at most 0.5 for the first, 0.615 for the second.

GUUCCGUUGGCGUAAUGGUAAGGCGUCUCCCUGCUUAGGAGAAGACUGCGGGUUCGAGUCCCGUACGGAACG [C22G C33G A36U] and GUUCCGUUGGCGUAAUGGUAAGGCGUCUCCUUCCUAAGGAGAAGACUGUGGGUUCGAGUCACGUACGGAACG [C22G C31U C49U C61A] cannot be ordered by yeast fitness: at most 0.5 for the first, at most 0.5 for the second.

Compared with GUUCCGUUGGCGUAAUGGUAAGGCGUCUCCCUCCUAAGGAGAAGACUGGGGGUUCGAGUCCCGUACGCAACG [C22G C49G G68C], GUUCCGUUGGCGUAAUGGUAAGGCGUCUCCCUCAUUAGGAGCAGAGUGCGGGUUCGAGUCCCGUACGGAACG [C22G C34A A36U A42C C46G] is lower in yeast fitness: 0.529 for the first, at most 0.5 for the second.
